Source: ChEMBL document CHEMBL1125258, “Topographically designed analogues of [D-Pen,D-Pen5]enkephalin” (J Med Chem, 1991)

What was measured:
[1] = species: Cavia porcellus; experiment: Percent maximal inhibition (Emax) was measured using guinea pig ileum assay (GPI).; type: functional
[2] = biological target: T1, Mu-type opioid receptor (Rattus norvegicus, UniProt P33535); experiment: Inhibitory activity measured against [3H]CTOP (Opioid receptor mu 1) in rat brain using radioreceptor binding assays.; type: tissue-based
T1 sequence (P33535 whole entry): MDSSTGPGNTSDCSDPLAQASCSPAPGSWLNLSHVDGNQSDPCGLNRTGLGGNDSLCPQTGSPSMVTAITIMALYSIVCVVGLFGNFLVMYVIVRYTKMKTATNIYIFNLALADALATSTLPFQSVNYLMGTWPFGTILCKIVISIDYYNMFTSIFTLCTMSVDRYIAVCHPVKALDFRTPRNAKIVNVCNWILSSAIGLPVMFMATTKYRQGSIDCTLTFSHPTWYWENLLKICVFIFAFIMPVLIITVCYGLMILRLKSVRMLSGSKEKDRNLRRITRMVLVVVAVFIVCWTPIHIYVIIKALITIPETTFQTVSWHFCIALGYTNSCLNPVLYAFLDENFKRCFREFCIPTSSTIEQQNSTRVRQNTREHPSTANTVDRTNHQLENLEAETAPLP
Procedure, shortened: (§1)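 Male Sprague-Dawley rat whole brain minus cerebellum, homogenised and washed three times (30 min at 25 °C in 50 mM Tris) to remove endogenous opioids. Homogenate at 0.5% final was incubated with 0.5 nM [3H]CTOP in 50 mM Tris-HCl pH 7.4 containing 5 mM MgCl2 and BSA 1 mg/mL for 120 min at 25 °C. Nonspecific binding was defined with 1 μM naltrexone. Bound ligand was collected by filtration and counted by scintillation; duplicates, 2–4 experiments.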

[3] = biological target: Delta-type opioid receptor (Mus musculus, UniProt P32300); experiment: Inhibitory activity measured against Opioid receptor delta 1 using mouse vas deference assay (MVD).
Sequence of Delta-type opioid receptor (Mus musculus, UniProt P32300) (P32300 whole entry): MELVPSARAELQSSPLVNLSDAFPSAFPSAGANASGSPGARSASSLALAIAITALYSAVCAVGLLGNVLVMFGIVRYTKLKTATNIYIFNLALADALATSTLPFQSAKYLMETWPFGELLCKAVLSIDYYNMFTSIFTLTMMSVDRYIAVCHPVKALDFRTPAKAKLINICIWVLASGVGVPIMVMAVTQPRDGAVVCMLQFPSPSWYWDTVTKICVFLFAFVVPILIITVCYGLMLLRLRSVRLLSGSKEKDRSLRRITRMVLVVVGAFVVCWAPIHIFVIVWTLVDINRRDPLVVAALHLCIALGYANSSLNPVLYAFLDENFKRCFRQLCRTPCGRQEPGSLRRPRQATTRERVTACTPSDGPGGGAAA
Procedure, shortened: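 Vas deferens from male ICR mice (25–30 g) in magnesium-free oxygenated Krebs bicarbonate at 37 °C under 0.5 g tension. Electrical stimulation at 0.1 Hz with 2.0-ms pulses at supramaximal voltage. Agonist contact was 3 min.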

[4] = biological target: T2, Delta-type opioid receptor (Rattus norvegicus, UniProt P33533); experiment: Inhibitory activity measured against [3H]DPDPE (Opioid receptor delta 1 ligand) in rat brain using radioreceptor binding assays.; type: tissue-based
T2 sequence (P33533 whole entry): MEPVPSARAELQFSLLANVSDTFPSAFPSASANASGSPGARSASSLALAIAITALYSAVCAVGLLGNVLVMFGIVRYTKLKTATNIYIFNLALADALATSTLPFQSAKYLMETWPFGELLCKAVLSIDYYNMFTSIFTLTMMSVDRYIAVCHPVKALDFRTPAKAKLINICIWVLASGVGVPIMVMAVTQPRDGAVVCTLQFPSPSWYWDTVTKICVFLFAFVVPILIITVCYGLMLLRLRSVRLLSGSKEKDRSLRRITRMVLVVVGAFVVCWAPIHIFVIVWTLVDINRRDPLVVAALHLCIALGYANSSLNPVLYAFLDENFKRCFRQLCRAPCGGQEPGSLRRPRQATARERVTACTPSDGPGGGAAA
Procedure, shortened: (§2)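 Male Sprague-Dawley rat brain membranes (minus cerebellum), washed three times to remove endogenous opioids. Specific binding was defined as that displaced by 1 μM naltrexone. Filtration and scintillation counting; duplicates, 2–4 experiments.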

[5] = biological target: T1, Mu-type opioid receptor; experiment: Binding affinity measured against [3H]CTOP (Opioid receptor mu 1) in rat brain using radioreceptor binding assays.; type: tissue-based; procedure, shortened: as §1
[6] = biological target: T2, Delta-type opioid receptor; experiment: Binding affinity measured against [3H]DPDPE (Opioid receptor delta 1 ligand) in rat brain using radioreceptor binding assays.; type: tissue-based; procedure, shortened: as §2
[7] = biological target: Mu-type opioid receptor (Cavia porcellus, UniProt P97266); experiment: Inhibitory activity measured against Opioid receptor mu 1 using guinea pig ileum assay (GPI).; type: tissue-based
Sequence of Mu-type opioid receptor (Cavia porcellus, UniProt P97266) (P97266 whole entry): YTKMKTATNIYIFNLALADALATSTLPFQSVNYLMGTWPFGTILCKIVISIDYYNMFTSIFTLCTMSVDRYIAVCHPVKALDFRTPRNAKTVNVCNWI
Procedure, shortened: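 Longitudinal muscle-myenteric plexus from the ileum of male Hartley guinea pigs (150–400 g) in oxygenated Krebs bicarbonate at 37 °C under 1 g tension. Electrical stimulation at 0.1 Hz with 0.4-ms pulses at supramaximal voltage. Agonist exposure was 3 min, followed by rinse and 8 min re-equilibration. Percent inhibition of contraction was fitted to a logistic equation for IC50; duplicates, 2–4 experiments.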

| Compound | E max [1] [%] | IC50 [2] [nM] | IC50 [3] [nM] | IC50 [4] [nM] | Ki [5] [nM] | Ki [6] [nM] | IC50 [7] [nM] |
| --- | --- | --- | --- | --- | --- | --- | --- |
| C[C@H](c1ccccc1)[C@H]1NC(=O)CNC(=O)[C@H](NC(=O)[C@@H](N)Cc2ccc(O)cc2)C(C)(C)SSC(C)(C)[C@H](C(=O)O)NC1=O | 100 |  |  |  |  |  |  |
| C[C@H](c1ccc([N+](=O)[O-])cc1)[C@@H]1NC(=O)CNC(=O)[C@H](NC(=O)[C@@H](N)Cc2ccc(O)cc2)C(C)(C)SSC(C)(C)[C@H](C(=O)O)NC1=O [listing 1 of 2 here] |  | 105 | 27 | 4.2 | 24 | 3.4 | 2700 |
| C[C@H](c1ccc([N+](=O)[O-])cc1)[C@@H]1NC(=O)CNC(=O)[C@H](NC(=O)[C@@H](N)Cc2ccc(O)cc2)C(C)(C)SSC(C)(C)[C@H](C(=O)O)NC1=O [listing 2 of 2 here] | 74 |  |  |  |  |  |  |
| C[C@@H](c1ccccc1)[C@H]1NC(=O)CNC(=O)[C@H](NC(=O)[C@@H](N)Cc2ccc(O)cc2)C(C)(C)SSC(C)(C)[C@H](C(=O)O)NC1=O | 100 |  |  |  |  |  |  |
| C[C@@H](c1ccc([N+](=O)[O-])cc1)[C@H]1NC(=O)CNC(=O)[C@H](NC(=O)[C@@H](N)Cc2ccc(O)cc2)C(C)(C)SSC(C)(C)[C@H](C(=O)O)NC1=O [listing 1 of 2 here] |  | 1020 | 1790 | 222 | 240 | 180 | 12300 |
| C[C@@H](c1ccc([N+](=O)[O-])cc1)[C@H]1NC(=O)CNC(=O)[C@H](NC(=O)[C@@H](N)Cc2ccc(O)cc2)C(C)(C)SSC(C)(C)[C@H](C(=O)O)NC1=O [listing 2 of 2 here] | 66 |  |  |  |  |  |  |
| C[C@H](c1ccccc1)[C@@H]1NC(=O)CNC(=O)[C@H](NC(=O)[C@@H](N)Cc2ccc(O)cc2)C(C)(C)SSC(C)(C)[C@H](C(=O)O)NC1=O (stereo in doubt; 4) | 56 |  |  |  |  |  |  |
| C[C@H](c1ccc([N+](=O)[O-])cc1)[C@H]1NC(=O)CNC(=O)[C@@H](NC(=O)[C@@H](N)Cc2ccc(O)cc2)C(C)(C)SSC(C)(C)[C@@H](C(=O)O)NC1=O (stereo in doubt; 6) | 73 | 2200 | 4.59 | 6.89 | 530 | 5.5 | 25700 |
| C[C@H](c1ccc([N+](=O)[O-])cc1)[C@H]1NC(=O)CNC(=O)[C@@H](NC(=O)[C@@H](N)Cc2ccc(O)cc2)C(C)(C)SSC(C)(C)[C@@H](C(=O)O)NC1=O (stereo in doubt; 7) |  | > 10000 | 630 | 226 |  | 180 | > 10000 |
